Values after ≈ are worked out from the molar mass of the structure shown.
Columns and labels:
Staphylococcus aureus [1] = experiment: Antibacterial activity against 10^5 CFU/mL Staphylococcus aureus MTCC 96 after 24 hrs by disc diffusion technique; assay type: functional
Summary of the method: (§1)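 Disc diffusion on Mueller–Hinton agar poured 5 mm deep. The surface was swabbed with a 10⁵ CFU/mL […] suspension. Filter-paper discs 6.25 mm in diameter were soaked in compound in DMSO and placed on the agar. Plates were incubated 24 h at 37 ± 1 °C, and the inhibition zone was measured in mm. A DMSO disc served as blank.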

Staphylococcus aureus [2] = experiment: Antibacterial activity against 10^5 CFU/mL Staphylococcus aureus MTCC 96 after 24 hrs by agar streak dilution method; assay type: functional; settings: MTCC 96, 24 h
Summary of the method: (§2)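 Agar streak dilution. Stock 100 µg/mL in DMSO; graded amounts were mixed into molten nutrient agar and poured at 4–5 mm depth. Plates carried serial dilutions over […]. About 10⁵ CFU/mL of each bacterium was applied, and plates were incubated at 37 ± 1 °C for 24 h. MIC was read from the dilution series.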

Bacillus cereus [3] = experiment: Antibacterial activity against 10^5 CFU/mL Bacillus cereus MTCC 619 after 24 hrs by disc diffusion technique; assay type: functional; summary of the method: as §1
Bacillus cereus [4] = experiment: Antibacterial activity against 10^5 CFU/mL Bacillus cereus MTCC 619 after 24 hrs by agar streak dilution method; assay type: functional; settings: MTCC 619, 24 h; summary of the method: as §2
DU-145 = experiment: Cytotoxicity against […] human DU145 cells after 48 hrs by SRB assay; assay type: functional; settings: DU-145, 48 h
Summary of the method: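 SRB assay in DU-145 cells grown in RPMI 1640 with 10% FBS and 2 mM L-glutamine. Cells were plated and held 24 h before addition of four 10-fold concentrations. After 48 h, cells were TCA-fixed, stained with 0.4% SRB and read at 540 nm. GI50, TGI and LC50 were derived against time-zero and control wells; each value is the mean of three experiments.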

Escherichia coli [5] = experiment: Antibacterial activity against 10^5 CFU/mL Escherichia coli MTCC 739 after 24 hrs by disc diffusion technique; assay type: functional; summary of the method: as §1
Escherichia coli [6] = experiment: Antibacterial activity against 10^5 CFU/mL Escherichia coli MTCC 739 after 24 hrs by agar streak dilution method; assay type: functional; settings: MTCC 739, 24 h; summary of the method: as §2
Pseudomonas aeruginosa [7] = experiment: Antibacterial activity against 10^5 CFU/mL Pseudomonas aeruginosa MTCC 741 after 24 hrs by disc diffusion technique; assay type: functional; summary of the method: as §1
Pseudomonas aeruginosa [8] = experiment: Antibacterial activity against 10^5 CFU/mL Pseudomonas aeruginosa MTCC 741 after 24 hrs by agar streak dilution method; assay type: functional; settings: MTCC 741, 24 h; summary of the method: as §2
Klebsiella pneumoniae [9] = experiment: Antibacterial activity against 10^5 CFU/mL Klebsiella pneumoniae MTCC 109 after 24 hrs by disc diffusion technique; assay type: functional; summary of the method: as §1
Klebsiella pneumoniae [10] = experiment: Antibacterial activity against 10^5 CFU/mL Klebsiella pneumoniae MTCC 109 after 24 hrs by agar streak dilution method; assay type: functional; settings: MTCC 109, 24 h; summary of the method: as §2
Salmonella typhi [11] = experiment: Antibacterial activity against 10^5 CFU/mL Salmonella typhi MTCC 733 after 24 hrs by disc diffusion technique; assay type: functional, Salmonella enterica subsp. enterica serovar Typhi
Summary of the method: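 Disc diffusion. Mueller-Hinton agar autoclaved 120 °C 30 min, poured 5 mm deep. Surface swabbed with 10⁵ CFU/mL suspension […]. 6.25 mm filter-paper discs soaked in compound in DMSO; DMSO-only disc as blank. Incubated 37 ± 1 °C, 24 h for bacteria or 48 h for fungi. Ciprofloxacin and ketoconazole discs as reference drugs. Inhibition zone measured in mm.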

Salmonella typhi [12] = experiment: Antibacterial activity against 10^5 CFU/mL Salmonella typhi MTCC 733 after 24 hrs by agar streak dilution method; assay type: functional, Salmonella enterica subsp. enterica serovar Typhi; settings: Salmonella enterica, MTCC 733, 24 h
Proteus vulgaris [13] = experiment: Antibacterial activity against 10^5 CFU/mL Proteus vulgaris MTCC 1771 after 24 hrs by disc diffusion technique; assay type: functional; summary of the method: as §1
Proteus vulgaris [14] = experiment: Antibacterial activity against 10^5 CFU/mL Proteus vulgaris MTCC 1771 after 24 hrs by agar streak dilution method; assay type: functional; settings: MTCC 1771, 24 h; summary of the method: as §2
Shigella flexneri [15] = experiment: Antibacterial activity against 10^5 CFU/mL Shigella flexneri MTCC 1457 after 24 hrs by disc diffusion technique; assay type: functional; summary of the method: as §1
Shigella flexneri [16] = experiment: Antibacterial activity against 10^5 CFU/mL Shigella flexneri MTCC 1457 after 24 hrs by agar streak dilution method; assay type: functional; settings: MTCC 1457, 24 h; summary of the method: as §2
Aspergillus niger [17] = experiment: Antifungal activity against 10^5 CFU/mL Aspergillus niger MTCC 282 after 48 hrs by disc diffusion technique; assay type: functional
Aspergillus niger [18] = experiment: Antifungal activity against 10^5 CFU/mL Aspergillus niger MTCC 282 after 48 hrs by agar streak dilution method; assay type: functional; settings: MTCC 282, 48 h
Summary of the method: (§3)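 Agar streak dilution for fungi. Stock 100 µg/mL in DMSO; graded amounts were mixed into molten Sabouraud dextrose agar and poured at 4–5 mm depth. Serial dilutions ran over […]. About 10⁵ CFU/mL inoculum was applied, with incubation at 37 ± 1 °C for 48 h. MIC was read from the dilution series.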

Aspergillus fumigatus [19] = experiment: Antifungal activity against 10^5 CFU/mL Aspergillus fumigatus MTCC 343 after 48 hrs by disc diffusion technique; assay type: functional
Aspergillus fumigatus [20] = experiment: Antifungal activity against 10^5 CFU/mL Aspergillus fumigatus MTCC 343 after 48 hrs by agar streak dilution method; assay type: functional; settings: MTCC 343, 48 h; summary of the method: as §3
Aspergillus clavatus [21] = experiment: Antifungal activity against 10^5 CFU/mL Aspergillus clavatus MTCC 1323 after 48 hrs by disc diffusion technique; assay type: functional
Aspergillus clavatus [22] = experiment: Antifungal activity against 10^5 CFU/mL Aspergillus clavatus MTCC 1323 after 48 hrs by agar streak dilution method; assay type: functional; settings: MTCC 1323, 48 h; summary of the method: as §3
Candida albicans [23] = experiment: Antifungal activity against 10^5 CFU/mL Candida albicans MTCC 183 after 48 hrs by disc diffusion technique; assay type: functional
Candida albicans [24] = experiment: Antifungal activity against 10^5 CFU/mL Candida albicans MTCC 183 after 48 hrs by agar streak dilution method; assay type: functional; settings: MTCC 183, 48 h; summary of the method: as §3

Structure (SMILES) | inhibition zone (IZ) (Staphylococcus aureus [1]) | MIC (Staphylococcus aureus [2]) | inhibition zone (IZ) (Bacillus cereus [3]) | MIC (Bacillus cereus [4]) | GI50 (DU-145) | LC50 (concentration giving 50% net cell kill relative to time zero) (DU-145) | TGI (DU-145) | inhibition zone (IZ) (Escherichia coli [5]) | MIC (Escherichia coli [6]) | inhibition zone (IZ) (Pseudomonas aeruginosa [7]) | MIC (Pseudomonas aeruginosa [8]) | inhibition zone (IZ) (Klebsiella pneumoniae [9]) | MIC (Klebsiella pneumoniae [10]) | inhibition zone (IZ) (Salmonella typhi [11]) | MIC (Salmonella typhi [12]) | inhibition zone (IZ) (Proteus vulgaris [13]) | MIC (Proteus vulgaris [14]) | inhibition zone (IZ) (Shigella flexneri [15]) | MIC (Shigella flexneri [16]) | inhibition zone (IZ) (Aspergillus niger [17]) | other results
CN1CCN(c2nc(Nc3ccc(C#N)c(C(F)(F)F)c3)nc(Oc3ccnc4ccccc34)n2)CC1 | <10 mm | 100 µg/mL (≈ 197 µM) | <10 mm | 100 µg/mL (≈ 197 µM) | 51.2 µM | > 100 µM | > 100 µM | <10 mm | 100 µg/mL (≈ 197 µM) | 14 mm | 100 µg/mL (≈ 197 µM) | <10 mm | 100 µg/mL (≈ 197 µM) | 13 mm | 100 µg/mL (≈ 197 µM) | <10 mm | 100 µg/mL (≈ 197 µM) | 11 mm | 100 µg/mL (≈ 197 µM) | <10 mm | MIC (Aspergillus niger [18]): 100 µg/mL (≈ 197 µM); inhibition zone (IZ) (Aspergillus fumigatus [19]): <10 mm; MIC (Aspergillus fumigatus [20]): 100 µg/mL (≈ 197 µM); inhibition zone (IZ) (Aspergillus clavatus [21]): <10 mm; MIC (Aspergillus clavatus [22]): 100 µg/mL (≈ 197 µM); inhibition zone (IZ) (Candida albicans [23]): <10 mm; MIC (Candida albicans [24]): 100 µg/mL (≈ 197 µM)
CCN1CCN(c2nc(Nc3ccc(C#N)c(C(F)(F)F)c3)nc(Oc3ccnc4ccccc34)n2)CC1 | 13 mm | 100 µg/mL (≈ 192 µM) | 14 mm | 100 µg/mL (≈ 192 µM) | 86.6 µM | > 100 µM | > 100 µM | 13 mm | 100 µg/mL (≈ 192 µM) | 16 mm | 100 µg/mL (≈ 192 µM) | <10 mm | 100 µg/mL (≈ 192 µM) | 15 mm | 100 µg/mL (≈ 192 µM) | <10 mm | 100 µg/mL (≈ 192 µM) | 13 mm | 100 µg/mL (≈ 192 µM) | <10 mm | MIC (Aspergillus niger [18]): 100 µg/mL (≈ 192 µM); inhibition zone (IZ) (Aspergillus fumigatus [19]): <10 mm; MIC (Aspergillus fumigatus [20]): 100 µg/mL (≈ 192 µM); inhibition zone (IZ) (Aspergillus clavatus [21]): <10 mm; MIC (Aspergillus clavatus [22]): 100 µg/mL (≈ 192 µM); inhibition zone (IZ) (Candida albicans [23]): 12 mm; MIC (Candida albicans [24]): 100 µg/mL (≈ 192 µM)
N#Cc1ccc(Nc2nc(Oc3ccnc4ccccc34)nc(N3CCN(c4ccccc4Cl)CC3)n2)cc1C(F)(F)F | 25 mm | 12.5 µg/mL (≈ 20.7 µM) | 24 mm | 12.5 µg/mL (≈ 20.7 µM) | 92.6 µM | > 100 µM | > 100 µM | 22 mm | 50 µg/mL (≈ 82.9 µM) | 23 mm | 50 µg/mL (≈ 82.9 µM) | 26 mm | 12.5 µg/mL (≈ 20.7 µM) | 23 mm | 50 µg/mL (≈ 82.9 µM) | 23 mm | 100 µg/mL (≈ 166 µM) | 21 mm | 50 µg/mL (≈ 82.9 µM) | 21 mm | MIC (Aspergillus niger [18]): 100 µg/mL (≈ 166 µM); inhibition zone (IZ) (Aspergillus fumigatus [19]): 21 mm; MIC (Aspergillus fumigatus [20]): 100 µg/mL (≈ 166 µM); inhibition zone (IZ) (Aspergillus clavatus [21]): 20 mm; MIC (Aspergillus clavatus [22]): 100 µg/mL (≈ 166 µM); inhibition zone (IZ) (Candida albicans [23]): 20 mm; MIC (Candida albicans [24]): 100 µg/mL (≈ 166 µM)
N#Cc1ccc(Nc2nc(Oc3ccnc4ccccc34)nc(N3CCN(c4cccc(Cl)c4Cl)CC3)n2)cc1C(F)(F)F | 28 mm | 6.25 µg/mL (≈ 9.8 µM) | 28 mm | 6.25 µg/mL (≈ 9.8 µM) | > 100 µM | > 100 µM | > 100 µM | 23 mm | 50 µg/mL (≈ 78.4 µM) | 23 mm | 25 µg/mL (≈ 39.2 µM) | 24 mm | 12.5 µg/mL (≈ 19.6 µM) | 25 mm | 12.5 µg/mL (≈ 19.6 µM) | 25 mm | 12.5 µg/mL (≈ 19.6 µM) | 24 mm | 12.5 µg/mL (≈ 19.6 µM) | 24 mm | MIC (Aspergillus niger [18]): 25 µg/mL (≈ 39.2 µM); inhibition zone (IZ) (Aspergillus fumigatus [19]): 25 mm; MIC (Aspergillus fumigatus [20]): 25 µg/mL (≈ 39.2 µM); inhibition zone (IZ) (Aspergillus clavatus [21]): 21 mm; MIC (Aspergillus clavatus [22]): 50 µg/mL (≈ 78.4 µM); inhibition zone (IZ) (Candida albicans [23]): 23 mm; MIC (Candida albicans [24]): 50 µg/mL (≈ 78.4 µM)

— ChEMBL document CHEMBL1828552, “Synthesis and studies of novel 2-(4-cyano-3-trifluoromethylphenyl amino)-4-(quinoline-4-yloxy)-6-(piperazinyl/piperidinyl)-s-triazines as potential antimicrobial, antimycobacterial and anticancer agents” (2011)
